# Experimental data: ChEMBL document CHEMBL1137015, “Improved, selective, human intestinal carboxylesterase inhibitors designed to modulate 7-ethyl-10-[4-(1-piperidino)-1-piperidino]carbonyloxycamptothecin (Irinotecan; CPT-11) toxicity” (J Med Chem, 2009)
# Active and inactive are the calls of the source.
# Key:
# [1] = molecular target: Cholinesterase (Homo sapiens) (UniProt P06276); experiment: Inhibition of human BchE using butyrylthiocholine as substrate by spectrophotometric multiwell plate assay
# Sequence of Cholinesterase (Homo sapiens) (P06276 whole entry): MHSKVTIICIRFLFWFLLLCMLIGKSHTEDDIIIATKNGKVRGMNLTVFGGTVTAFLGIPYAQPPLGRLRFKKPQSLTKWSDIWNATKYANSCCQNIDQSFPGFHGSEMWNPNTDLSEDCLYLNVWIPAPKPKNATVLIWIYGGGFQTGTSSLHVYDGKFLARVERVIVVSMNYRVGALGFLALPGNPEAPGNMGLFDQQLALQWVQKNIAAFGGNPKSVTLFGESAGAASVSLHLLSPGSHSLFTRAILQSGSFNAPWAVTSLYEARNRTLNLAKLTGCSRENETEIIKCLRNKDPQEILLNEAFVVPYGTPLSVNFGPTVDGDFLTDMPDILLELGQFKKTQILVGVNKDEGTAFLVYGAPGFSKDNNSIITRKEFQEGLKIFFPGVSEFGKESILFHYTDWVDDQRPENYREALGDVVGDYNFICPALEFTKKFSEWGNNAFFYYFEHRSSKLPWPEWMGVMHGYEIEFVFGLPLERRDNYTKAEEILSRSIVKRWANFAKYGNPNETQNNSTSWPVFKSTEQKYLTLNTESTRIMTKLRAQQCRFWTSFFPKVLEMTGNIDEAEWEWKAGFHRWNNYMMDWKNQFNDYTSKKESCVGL
# [2] = Inhibition of human intestinal CE-mediated irinotecan hydrolysis
# Summary of the method: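 Human intestinal CE (25 U per reaction; 1 U converts 1 nmole o-nitrophenyl acetate/min) with 20µM CPT-11 in 50mM Hepes pH7.4, inhibitor 1nM to 100µM. Incubated 37°C for 5 min, stopped with cold acidified methanol, centrifuged. SN-38 measured by reverse phase HPLC. Fractional inhibition fitted to partial inhibition equation, model chosen by Akaike's criteria, Ki from best fit.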
# Liver carboxylesterase 1 = molecular target: T1, Liver carboxylesterase 1 (Homo sapiens, UniProt P23141); experiment: Inhibition of human liver CE1-mediated O-nitrophenyl acetate hydrolysis by spectrophotometry
# T1 sequence (P23141 whole entry): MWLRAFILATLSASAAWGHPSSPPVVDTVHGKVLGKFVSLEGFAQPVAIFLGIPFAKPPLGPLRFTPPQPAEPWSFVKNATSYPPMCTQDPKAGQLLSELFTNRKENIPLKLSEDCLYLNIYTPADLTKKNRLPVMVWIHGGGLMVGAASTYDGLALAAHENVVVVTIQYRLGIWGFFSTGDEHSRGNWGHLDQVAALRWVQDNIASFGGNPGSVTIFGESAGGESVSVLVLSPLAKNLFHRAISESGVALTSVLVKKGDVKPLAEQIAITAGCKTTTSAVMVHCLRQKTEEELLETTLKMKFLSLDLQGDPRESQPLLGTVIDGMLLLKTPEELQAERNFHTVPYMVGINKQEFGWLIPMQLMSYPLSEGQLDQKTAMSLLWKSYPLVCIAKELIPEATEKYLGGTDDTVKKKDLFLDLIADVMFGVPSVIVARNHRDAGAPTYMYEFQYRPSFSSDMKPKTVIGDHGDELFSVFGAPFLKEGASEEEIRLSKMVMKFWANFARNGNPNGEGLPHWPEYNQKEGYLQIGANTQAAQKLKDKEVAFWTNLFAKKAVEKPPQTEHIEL
# Summary of the method: (§1)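 Enzyme activity read spectrophotometrically as release of o-nitrophenol from o-nitrophenyl acetate across increasing inhibitor concentrations. Inhibitors were freshly dissolved in DMSO, typically as 10mM stocks. Fractional inhibition was plotted against inhibitor concentration and fitted to a partial-inhibition equation including Ks, α and β. Inhibition mode was chosen by Akaike's information criteria, and Ki was taken from the best-fit model.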
# [3] = molecular target: Acetylcholinesterase (Homo sapiens) (UniProt P22303); experiment: Inhibition of human AchE using acetylthiocholine as substrate by spectrophotometric multiwell plate assay
# Sequence of Acetylcholinesterase (Homo sapiens) (P22303 whole entry): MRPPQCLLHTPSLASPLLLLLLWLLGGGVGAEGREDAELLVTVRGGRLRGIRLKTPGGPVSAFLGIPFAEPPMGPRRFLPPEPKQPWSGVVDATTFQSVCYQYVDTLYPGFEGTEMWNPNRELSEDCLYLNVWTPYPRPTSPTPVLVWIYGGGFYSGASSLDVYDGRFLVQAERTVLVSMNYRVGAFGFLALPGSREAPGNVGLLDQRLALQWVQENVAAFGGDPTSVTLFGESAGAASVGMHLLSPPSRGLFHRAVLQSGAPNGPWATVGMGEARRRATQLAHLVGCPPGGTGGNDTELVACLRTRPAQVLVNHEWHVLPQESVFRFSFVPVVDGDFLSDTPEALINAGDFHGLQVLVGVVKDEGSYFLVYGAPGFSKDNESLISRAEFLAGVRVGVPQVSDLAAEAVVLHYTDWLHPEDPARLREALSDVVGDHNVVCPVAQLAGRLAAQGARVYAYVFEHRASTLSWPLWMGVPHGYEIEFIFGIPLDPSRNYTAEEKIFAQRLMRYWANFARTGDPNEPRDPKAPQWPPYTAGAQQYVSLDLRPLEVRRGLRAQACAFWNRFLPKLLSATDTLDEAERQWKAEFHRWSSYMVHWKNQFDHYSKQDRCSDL
# [4] = Inhibition of human intestinal CE-mediated O-nitrophenyl acetate hydrolysis by spectrophotometry; summary of the method: as §1
SMILES,Activity [1],Ki [2] [µM],Ki (Liver carboxylesterase 1) [µM],Activity [3],Ki [4] [µM]
O=S(=O)(Nc1ccc(NS(=O)(=O)c2cc(F)c(F)c(F)c2)cc1)c1cc(F)c(F)c(F)c1,inactive,0.192,> 100,inactive,0.21
O=S(=O)(Nc1ccc(NS(=O)(=O)c2cccc(F)c2)cc1)c1cccc(F)c1,inactive,0.152,> 100,inactive,0.248
O=S(=O)(Nc1ccc(NS(=O)(=O)c2ccc(Br)cc2)cc1)c1ccc(Br)cc1,inactive,0.044,> 100,inactive,0.0852
O=S(=O)(Nc1ccc(NS(=O)(=O)c2ccc(F)cc2)cc1)c1ccc(F)cc1,inactive,0.079,> 100,inactive,0.355
Cc1c(C)c(NS(=O)(=O)c2ccc(F)cc2)c(C)c(C)c1NS(=O)(=O)c1ccc(F)cc1,inactive,> 100,> 100,inactive,> 100
Cc1c(C)c(NS(=O)(=O)c2cc(Cl)cc(Cl)c2)c(C)c(C)c1NS(=O)(=O)c1cc(Cl)cc(Cl)c1,inactive,> 100,> 100,inactive,2.6
O=S(=O)(Nc1ccc(NS(=O)(=O)c2cccc(Cl)c2)cc1)c1cccc(Cl)c1,inactive,0.062,> 100,inactive,0.074
O=S(=O)(Nc1ccc2c(c1)Cc1cc(NS(=O)(=O)c3cc(F)c(F)c(F)c3)ccc1-2)c1cc(F)c(F)c(F)c1,inactive,0.0581,> 100,inactive,0.0186
O=S(=O)(Nc1ccc2c(c1)Cc1cc(NS(=O)(=O)c3cccc(Br)c3)ccc1-2)c1cccc(Br)c1,inactive,0.0397,> 100,inactive,0.0212
Cc1c(C)c(NS(=O)(=O)c2ccc(Br)cc2)c(C)c(C)c1NS(=O)(=O)c1ccc(Br)cc1,inactive,> 100,> 100,inactive,3.24
O=S(=O)(Nc1c(F)c(F)c(NS(=O)(=O)c2ccc(Br)cc2)c(F)c1F)c1ccc(Br)cc1,inactive,0.028,> 100,inactive,0.0234
